# Experiments:
# [1] = tested on: Mycobacterium tuberculosis; assay: Antimycobacterial activity against Mycobacterium tuberculosis H37RvMA ATCC 27294 cultured in protein-based Middlebrook 7H9 medium supplemented with glucose, albumin-dextrose-catalase and Tween 80 assessed as inhibition of bacterial growth incubated for 7 days in by alamar blue staining based assay; assay type: functional; conditions: H37RvMA ATCC 27294, 168 h
# Outline: (§1)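 Broth microdilution MIC90 assay against H37RvMa (ATCC 27294). Culture grown to OD600 0.6–0.7, diluted 1:500. Compounds come from 10 mM DMSO stocks and are run as duplicate two-fold dilutions over 10 wells. Plates incubated at 37 °C, 5% CO2, humidified. AlamarBlue added on day 7 and incubated 24 h more, then read on day 8, visually (blue = no growth) or by fluorescence (excitation 540 nm).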
# [2] = tested on: Mycobacterium tuberculosis; assay: Antimycobacterial activity against Mycobacterium tuberculosis H37RvMA ATCC 27294 cultured in non protein-based Middlebrook 7H9 medium supplemented with glucose-casitone-tyloxapol assessed as inhibition of bacterial growth incubated for 7 days in by alamar blue staining based assay; assay type: functional; conditions: H37RvMA ATCC 27294, 168 h
# Outline: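 Medium is 7H9 with 0.03% Casitone, 0.4% glucose and 0.05% Tyloxapol. H37RvMa is grown to OD600 0.6–0.7 and diluted 1:500. Duplicate two-fold dilutions over 10 wells come from 10 mM DMSO stocks. Incubation at 37 °C, 5% CO2. AlamarBlue added on day 7. The MIC90 is the lowest concentration with no visible growth on day 8, or is read by fluorescence.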
# [3] = tested on: CHO-K1; assay: Cytotoxicity against CHOK1 cells assessed as reduction in cell viability incubated for 48 hrs by MTT assay; assay type: cell-based; conditions: Cricetulus griseus, CHO-K1, 48 h
# Outline: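 CHO-K1 cells seeded at 10^5 cells/well 24 h before exposure, medium then replaced with fresh medium containing compound; 48 h at 37 °C, 5% CO2, MTT added at 44 h for 4 h, formazan dissolved in DMSO, OD read at 540 nm. Triplicates; DMSO stocks 2 mg/mL, poorly soluble samples as suspensions; emetine reference; IC50 from non-linear dose-response fit.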
# [4] = tested on: Mycobacterium tuberculosis; assay: Antimycobacterial activity against Mycobacterium tuberculosis; assay type: functional; outline: as §1
# [5] = Protein binding in human serum; assay type: ADME, cell-free; conditions: read-out: PB
smiles,measurement,setting,value
COc1ccccc1NC(=O)/C(CCC=C(C)C)=C1\[C@@H](OC(C)=O)C[C@@]2(C)[C@H]1C[C@@H](O)[C@H]1[C@@]3(C)CC[C@@H](O)[C@@H](C)[C@@H]3CC[C@@]12C,MIC90,[1],43.2 µM
same,MIC90,[2],6.2 µM
same,IC50,[3],46.1 µM
CC(=O)O[C@H]1C[C@@]2(C)[C@@H](C[C@@H](O)[C@H]3[C@@]4(C)CC[C@@H](O)[C@@H](C)[C@@H]4CC[C@@]32C)/C1=C(\CCC=C(C)C)C(=O)Nc1ccc(F)cc1,MIC90,[1],125 µM
same,MIC90,[2],125 µM
same,IC50,[3],39.9 µM
CC(=O)O[C@H]1C[C@@]2(C)[C@@H](C[C@@H](O)[C@H]3[C@@]4(C)CC[C@@H](O)[C@@H](C)[C@@H]4CC[C@@]32C)/C1=C(\CCC=C(C)C)C(=O)N[C@H](C)c1ccccc1Cl,MIC90,[1],> 125 µM
same,MIC90,[2],10.1 µM
same,IC50,[3],18.2 µM
CC(=O)O[C@H]1C[C@@]2(C)[C@@H](C[C@@H](O)[C@H]3[C@@]4(C)CC[C@@H](O)[C@@H](C)[C@@H]4CC[C@@]32C)/C1=C(\CCC=C(C)C)C(=O)N[C@H](C)c1ccc(F)cc1,MIC90,[1],> 125 µM
same,MIC90,[2],> 125 µM
same,IC50,[3],8.24 µM
CC(=O)O[C@H]1C[C@@]2(C)[C@@H](C[C@@H](O)[C@H]3[C@@]4(C)CC[C@@H](O)[C@@H](C)[C@@H]4CC[C@@]32C)/C1=C(\CCC=C(C)C)C(=O)NCc1ccc(S(N)(=O)=O)cc1,MIC90,[1],62.3 µM
same,MIC90,[2],2.71 µM
same,IC50,[3],30.2 µM
CC(=O)O[C@H]1C[C@@]2(C)[C@@H](C[C@@H](O)[C@H]3[C@@]4(C)CC[C@@H](O)[C@@H](C)[C@@H]4CC[C@@]32C)/C1=C(\CCC=C(C)C)C(=O)N[C@@H](C)c1ccc(F)cc1,MIC90,[1],> 125 µM
same,MIC90,[2],7.59 µM
same,IC50,[3],47.4 µM
COC(=O)[C@H](NC(=O)/C(CCC=C(C)C)=C1\[C@@H](OC(C)=O)C[C@@]2(C)[C@H]1C[C@@H](O)[C@H]1[C@@]3(C)CC[C@@H](O)[C@@H](C)[C@@H]3CC[C@@]12C)c1ccccc1,MIC90,[1],38.8 µM
same,MIC90,[2],7.1 µM
same,IC50,[3],42.9 µM
CC(=O)O[C@H]1C[C@@]2(C)[C@@H](C[C@@H](O)[C@H]3[C@@]4(C)CC[C@@H](O)[C@@H](C)[C@@H]4CC[C@@]32C)/C1=C(\CCC=C(C)C)C(=O)Nc1ccc(O)cc1,MIC90,[1],> 125 µM
same,MIC90,[2],6.9 µM
same,IC50,[3],45.4 µM
CC(=O)O[C@H]1C[C@@]2(C)[C@@H](C[C@@H](O)[C@H]3[C@@]4(C)CC[C@@H](O)[C@@H](C)[C@@H]4CC[C@@]32C)/C1=C(\CCC=C(C)C)C(=O)N[C@@H](C)c1ccccc1,MIC90,[1],> 125 µM
same,MIC90,[2],8.9 µM
same,IC50,[3],46 µM
COc1ccc(NC(=O)/C(CCC=C(C)C)=C2\[C@@H](OC(C)=O)C[C@@]3(C)[C@H]2C[C@@H](O)[C@H]2[C@@]4(C)CC[C@@H](O)[C@@H](C)[C@@H]4CC[C@@]23C)cc1,MIC90,[1],> 125 µM
same,MIC90,[2],> 125 µM
same,IC50,[3],47.1 µM
CC(=O)O[C@H]1C[C@@]2(C)[C@@H](C[C@@H](O)[C@H]3[C@@]4(C)CC[C@@H](O)[C@@H](C)[C@@H]4CC[C@@]32C)/C1=C(\CCC=C(C)C)C(=O)N[C@@H](C)c1ccccc1Cl,MIC90,[1],41.5 µM
same,MIC90,[2],9.8 µM
same,IC50,[3],45.1 µM
CC(=O)O[C@H]1C[C@@]2(C)[C@@H](C[C@@H](O)[C@H]3[C@@]4(C)CC[C@@H](O)[C@@H](C)[C@@H]4CC[C@@]32C)/C1=C(\CCC=C(C)C)C(=O)N[C@@H](C)C1CCCCC1,MIC90,[1],> 125 µM
same,MIC90,[2],4.5 µM
same,IC50,[3],44.7 µM
CC(=O)O[C@H]1C[C@@]2(C)[C@@H](C[C@@H](O)[C@H]3[C@@]4(C)CC[C@@H](O)[C@@H](C)[C@@H]4CC[C@@]32C)/C1=C(\CCC=C(C)C)C(=O)NCc1ccc(O)cc1,MIC90,[1],125 µM
same,MIC90,[2],125 µM
same,IC50,[3],> 50 µM
CC(=O)O[C@H]1C[C@@]2(C)[C@@H](C[C@@H](O)[C@H]3[C@@]4(C)CC[C@@H](O)[C@@H](C)[C@@H]4CC[C@@]32C)/C1=C(\CCC=C(C)C)C(=O)N[C@H](C)c1ccccc1,MIC90,[1],> 125 µM
same,MIC90,[2],11 µM
same,IC50,[3],47.6 µM
CC(=O)O[C@H]1C[C@@]2(C)[C@@H](C[C@@H](O)[C@H]3[C@@]4(C)CC[C@@H](O)[C@@H](C)[C@@H]4CC[C@@]32C)/C1=C(\CCC=C(C)C)C(=O)NC1(c2ccccc2)CC1,MIC90,[1],> 125 µM
same,MIC90,[2],13.9 µM
same,IC50,[3],36.8 µM
CC(=O)O[C@H]1C[C@@]2(C)[C@@H](C[C@@H](O)[C@H]3[C@@]4(C)CC[C@@H](O)[C@@H](C)[C@@H]4CC[C@@]32C)/C1=C(\CCC=C(C)C)C(=O)Nc1ccc(C)cc1,MIC90,[1],125 µM
same,MIC90,[2],> 125 µM
same,IC50,[3],> 50 µM
CC(=O)O[C@H]1C[C@@]2(C)[C@@H](C[C@@H](O)[C@H]3[C@@]4(C)CC[C@@H](O)[C@@H](C)[C@@H]4CC[C@@]32C)/C1=C(\CCC=C(C)C)C(=O)NCc1ccc(F)cc1,MIC90,[1],125 µM
same,MIC90,[2],> 125 µM
same,IC50,[3],40.2 µM
CC(=O)O[C@H]1C[C@@]2(C)[C@@H](C[C@@H](O)[C@H]3[C@@]4(C)CC[C@@H](O)[C@@H](C)[C@@H]4CC[C@@]32C)/C1=C(\CCC=C(C)C)C(=O)N[C@@H](C(N)=O)c1ccccc1,MIC90,[1],15.7 µM
same,MIC90,[2],9.1 µM
same,IC50,[3],> 50 µM
COc1cccc(NC(=O)/C(CCC=C(C)C)=C2\[C@@H](OC(C)=O)C[C@@]3(C)[C@H]2C[C@@H](O)[C@H]2[C@@]4(C)CC[C@@H](O)[C@@H](C)[C@@H]4CC[C@@]23C)c1,MIC90,[1],> 125 µM
same,MIC90,[2],> 125 µM
same,IC50,[3],42.7 µM
CC(=O)O[C@H]1C[C@@]2(C)[C@@H](C[C@@H](O)[C@H]3[C@@]4(C)CC[C@@H](O)[C@@H](C)[C@@H]4CC[C@@]32C)/C1=C(\CCC=C(C)C)C(=O)NCc1ccccc1,MIC90,[1],125 µM
same,MIC90,[2],> 125 µM
same,IC50,[3],44.1 µM
CC(=O)O[C@H]1C[C@@]2(C)[C@@H](C[C@@H](O)[C@H]3[C@@]4(C)CC[C@@H](O)[C@@H](C)[C@@H]4CC[C@@]32C)/C1=C(\CCC=C(C)C)C(=O)N[C@H](C)C1CCCCC1,MIC90,[1],> 125 µM
same,MIC90,[2],7.45 µM
same,IC50,[3],> 50 µM
CC(=O)O[C@H]1C[C@@]2(C)[C@@H](C[C@@H](O)[C@H]3[C@@]4(C)CC[C@@H](O)[C@@H](C)[C@@H]4CC[C@@]32C)/C1=C(\CCC=C(C)C)C(=O)NCc1ccc(C)cc1,MIC90,[1],125 µM
same,MIC90,[2],> 125 µM
same,IC50,[3],> 50 µM
CC(=O)O[C@H]1C[C@@]2(C)[C@@H](C[C@@H](O)[C@H]3[C@@]4(C)CC[C@@H](O)[C@@H](C)[C@@H]4CC[C@@]32C)/C1=C(\CCC=C(C)C)C(=O)NC(C)c1ccc(F)cc1 (mixture of isomers),MIC90,[1],> 125 µM
same,MIC90,[2],19.8 µM
same,IC50,[3],45.3 µM
CC(=O)O[C@H]1C[C@@]2(C)[C@@H](C[C@@H](O)[C@H]3[C@@]4(C)CC[C@@H](O)[C@@H](C)[C@@H]4CC[C@@]32C)/C1=C(\CCC=C(C)C)C(=O)NC(C)c1ccncc1 (mixture of isomers),MIC90,[1],125 µM
same,MIC90,[2],13 µM
same,IC50,[3],> 50 µM
CC(=O)O[C@H]1C[C@@]2(C)[C@@H](C[C@@H](O)[C@H]3[C@@]4(C)CC[C@@H](O)[C@@H](C)[C@@H]4CC[C@@]32C)/C1=C(\CCC=C(C)C)C(=O)NC(C)c1ccc(C)cc1 (mixture of isomers),MIC90,[1],> 125 µM
same,MIC90,[2],2.91 µM
same,IC50,[3],47.9 µM
CC(=O)O[C@H]1C[C@@]2(C)[C@@H](C[C@@H](O)[C@H]3[C@@]4(C)CC[C@@H](O)[C@@H](C)[C@@H]4CC[C@@]32C)/C1=C(\CCC=C(C)C)C(=O)NC(C)c1cnccn1 (mixture of isomers),MIC90,[1],62.5 µM
same,MIC90,[2],17.5 µM
same,IC50,[3],> 50 µM
CC(=O)O[C@H]1C[C@@]2(C)[C@@H](C[C@@H](O)[C@H]3[C@@]4(C)CC[C@@H](O)[C@@H](C)[C@@H]4CC[C@@]32C)/C1=C(\CCC=C(C)C)C(=O)NC(C)c1cccnc1 (mixture of isomers),MIC90,[1],> 125 µM
same,MIC90,[2],17.9 µM
same,IC50,[3],> 50 µM
CC(=O)O[C@H]1C[C@@]2(C)[C@@H](C[C@@H](O)[C@H]3[C@@]4(C)CC[C@@H](O)[C@@H](C)[C@@H]4CC[C@@]32C)/C1=C(\CCC=C(C)C)C(=O)NC(C)c1ccc(Cl)c(Cl)c1 (mixture of isomers),MIC90,[1],32.3 µM
same,MIC90,[2],7.2 µM
same,IC50,[3],> 50 µM
CC[C@H]1CN2CCc3cc(OC)c(OC)cc3[C@@H]2C[C@@H]1C[C@H]1NCCc2cc(OC)c(OC)cc21 [EMETINE],IC50,[3],0.02 µM
CC(=O)O[C@H]1C[C@@]2(C)[C@@H](C[C@@H](O)[C@H]3[C@@]4(C)CC[C@@H](O)[C@@H](C)[C@@H]4CC[C@@]32C)/C1=C(\CCC=C(C)C)C(=O)O [FUSIDIC ACID],MIC90,[1],9.25 µM
same,MIC90,[2],0.24 µM
same,MIC90,[4],31 µM
same,fraction unbound,[5],0.03 to 0.05
CO[C@H]1/C=C/O[C@@]2(C)Oc3c(C)c(O)c4c(O)c(c(/C=N/N5CCN(C)CC5)c(O)c4c3C2=O)NC(=O)/C(C)=C\C=C\[C@H](C)[C@H](O)[C@@H](C)[C@@H](O)[C@@H](C)[C@H](OC(C)=O)[C@@H]1C [RIFAMPIN],MIC90,[1],0.009 µM
same,MIC90,[2],0.02 µM

# From ChEMBL document CHEMBL4373649, “Novel antimycobacterial C-21 amide derivatives of the antibiotic fusidic acid: synthesis, pharmacological evaluation and rationalization of media-dependent activity using molecular docking studies in the binding site of human serum albumin” (Medchemcomm, 2019)
